Here are results for two compounds from ChEMBL document CHEMBL4406821, “Novel dual inhibitors targeting CDK4 and VEGFR2 synergistically suppressed cancer progression and angiogenesis” (Eur J Med Chem, 2019).

Calls of active or inactive are those of the source. The rule behind the calls is not given here.

Data set [1] addresses Calcium/calmodulin-dependent protein kinase type 1G (Homo sapiens) (UniProt Q96NX5). Nature of the data set: Inhibition of recombinant full length human CAMKIgamma at 1 uM using KKLRRTLSFAEPG as substrate incubated for 40 mins in presence of [gamma-33P]-ATP by scintillation counting method relative to control. The gist of the method:
(§1)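 Kinase panel profiling at 1 μM performed by Eurofins KinaseProfiler; percent inhibition reported as mean of two independent experiments.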

Data set [2] concerns the target Angiopoietin-1 receptor (Homo sapiens) (UniProt Q02763). Kind of data set: Inhibition of recombinant human TIE2 (771 to end residues) at 1 uM using EFPIYDFLPAKKK as substrate incubated for 40 mins in presence of [gamma-33P]-ATP by scintillation counting method relative to control.
The target of data set [3] is Inhibitor of nuclear factor kappa-B kinase subunit alpha (Homo sapiens) (UniProt O15111). Nature of the data set: Inhibition of recombinant human full length IKKalpha at 1 uM using peptide as substrate incubated for 40 mins in presence of [gamma-33P]-ATP by scintillation counting method relative to control. The gist of the method: (§2)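 Tested at a single 1 uM in an outsourced commercial kinase-profiling panel, read as percent inhibition. Each value is the mean of two independent experiments.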

The test system of data set [4] is Platelet-derived growth factor receptor alpha (Homo sapiens), P16234 [D842V]. Kind of data set: Inhibition of recombinant human PDGFRalpha D842V mutant (550 to end residues) at 1 uM using GGMEDIYFEFMGGKKK as substrate incubated for 40 mins in presence of [gamma-33P]-ATP by scintillation counting method relative to control. The gist of the method:
as §2

For data set [5], the system named is MDA-MB-231. Nature of the data set: Induction of apoptosis in human MDA-MB-231 cells assessed as decrease in Rb phosphorylation incubated for 48 hrs by Western blot analysis. Type of data set: functional, cell-based. The gist of the method: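 Cells were treated for 48 h, washed three times with PBS, and lysed in RIPA buffer. Immunoblots used anti-Rb, anti-phospho-Rb, anti-Ki67 and anti-Bcl-2 (each 1:1000), with β-actin as loading control.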
(Immunoblotting shows a protein as a band on a membrane.)

In data set [6] the target is Maternal embryonic leucine zipper kinase (Homo sapiens) (UniProt Q14680). Kind of data set: Inhibition of recombinant human MELK (1 to 340 end residues) at 1 uM using KKLNRTLSFAEPG as substrate incubated for 40 mins in presence of [gamma-33P]-ATP by scintillation counting method relative to control.
Data set [7] in a line: Oral bioavailability in Sprague-Dawley rat at 10 mg/kg by HPLC-MS analysis. Format: ADME, organism-based. The following applies: in vivo.
The target of data set [8] is Serine/threonine-protein kinase TAO1 (Homo sapiens) (UniProt Q7L7X3). Kind of data set: Inhibition of recombinant human TAO1 (1 to 327 residues) at 1 uM using myelin basic protein as substrate incubated for 40 mins in presence of [gamma-33P]-ATP by scintillation counting method relative to control.
The target of data set [9] is Serine/threonine-protein kinase 32C (Homo sapiens) (UniProt Q86UX6). Nature of the data set: Inhibition of recombinant human full length STK32C at 1 uM using casein as substrate incubated for 40 mins in presence of [gamma-33P]-ATP by scintillation counting method relative to control.
The target in data set [10] is Cyclin-dependent kinase 1/cyclin B1 (Homo sapiens, UniProt P06493). Kind of data set: Inhibition of recombinant human full length CDK1/CyclinB using histone H1 as substrate incubated for 40 mins in presence of [gamma-33P]-ATP by scintillation counting method. Format: protein-complex assay.
Data set [11] addresses Phosphatidylinositol 4,5-bisphosphate 3-kinase catalytic subunit gamma isoform (Homo sapiens) (UniProt P48736). Nature of the data set: Inhibition of recombinant human full length PI3K p120gamma at 1 uM using phosphatidylinositol-4, 5-bisphosphate as substrate incubated for 40 mins in presence of [gamma-33P]-ATP by scintillation counting method relative to control.
The nature of data set [12]: MRT (0 to t) in Sprague-Dawley rat at 10 mg/kg at 10 mg/kg, po by HPLC-MS analysis. Format: ADME, organism-based. The following applies: in vivo.
In data set [13] the target is PI3K p110 beta/p85 alpha (Homo sapiens) (UniProt P27986+P42338). Kind of data set: Inhibition of recombinant human full length PI3K p110beta/p85alpha at 1 uM using phosphatidylinositol-4, 5-bisphosphate as substrate incubated for 40 mins in presence of [gamma-33P]-ATP by scintillation counting method relative to control. Type of data set: protein-complex assay.
Data set [14] deals with Protein kinase C delta type (Homo sapiens) (UniProt Q05655). Nature of the data set: Inhibition of recombinant human PKCdelta (2 to end residues) at 1 uM using ERMRPRKRQGSVRRRV as substrate incubated for 40 mins in presence of [gamma-33P]-ATP by scintillation counting method relative to control.
Data set [15] in a line: Volume of distribution in Sprague-Dawley rat at 10 mg/kg, po by HPLC-MS analysis. Format: ADME, organism-based. The note with it: in vivo.
Data set [16] has as its target Rhodopsin kinase GRK1 (Homo sapiens) (UniProt Q15835). Kind of data set: Inhibition of recombinant human full length GRK1 at 1 uM using KKKKERLLDDRHDSGLDSMKDEE as substrate incubated for 40 mins in presence of [gamma-33P]-ATP by scintillation counting method relative to control.
In another data set the test system is Saccharomyces cerevisiae. Nature of the data set: Inhibition of recombinant fungi CK1 (2 to 298 residues) at 1 uM using KRRRALS(p)VAS as substrate incubated for 40 mins in presence of [gamma-33P]-ATP by scintillation counting method relative to control. The gist of the method: as §1
In data set [17] the target is Protein kinase C beta type (Homo sapiens) (UniProt P05771). Kind of data set: Inhibition of recombinant human PKCbeta2 (2 to end residues) at 1 uM using histone H1 as substrate incubated for 40 mins in presence of [gamma-33P]-ATP by scintillation counting method relative to control.
The target of data set [18] is Serine/threonine-protein kinase MRCK alpha (Homo sapiens) (UniProt Q5VT25). Nature of the data set: Inhibition of recombinant human MRCKalpha (1 to 473 residues) at 1 uM using KKRNRTLTV as substrate incubated for 40 mins in presence of [gamma-33P]-ATP by scintillation counting method relative to control.
In data set [19] the target is Ephrin type-B receptor 4 (Homo sapiens) (UniProt P54760). Kind of data set: Inhibition of recombinant human EPhB4 (561 to end residues) at 1 uM using poly (Glu, Tyr) 4:1 as substrate incubated for 40 mins in presence of [gamma-33P]-ATP by scintillation counting method relative to control.
A further data set deals with Mus musculus. Nature of the data set: Antiangiogenic activity in Matrigel plug angiogenic BALB/c mouse assessed as reduction in blood vessel formation at 20 mg/kg, sc measured after 10 days by Matrigel plug assay. Format: functional, organism-based. The gist of the method: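 Balb/c mice, 5 weeks old, were injected subcutaneously with 750 µL of a 2:1 mix of growth factor-reduced Matrigel and compound (10 or 20 mg/kg) or vehicle. Plugs were harvested after 10 days and the subcutaneous vessels photographed.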

For data set [20], the system named is MDA-MB-231. Kind of data set: Induction of apoptosis in human MDA-MB-231 cells at 40 nM incubated for 48 hrs by annexin V FITC and propidium iodide staining based flow cytometry. Type of data set: functional, cell-based. The gist of the method: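 Annexin V-FITC/PI double staining with flow-cytometric readout. MDA-MB-231, T-47D, SiHa and HeLa cells were treated with graded concentrations for 48 h. MDA-MB-231 and T-47D were grown in DMEM and SiHa in 1640 medium, each with 10% FBS and 1% penicillin/streptomycin at 37°C under 5% CO2. Early- and late-stage apoptotic fractions were scored.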
For orientation: In flow cytometry, cells or beads pass a laser one at a time.

Serine/threonine-protein kinase TAO1 (Homo sapiens), sequence (Q7L7X3 whole entry, the tested form may be a part): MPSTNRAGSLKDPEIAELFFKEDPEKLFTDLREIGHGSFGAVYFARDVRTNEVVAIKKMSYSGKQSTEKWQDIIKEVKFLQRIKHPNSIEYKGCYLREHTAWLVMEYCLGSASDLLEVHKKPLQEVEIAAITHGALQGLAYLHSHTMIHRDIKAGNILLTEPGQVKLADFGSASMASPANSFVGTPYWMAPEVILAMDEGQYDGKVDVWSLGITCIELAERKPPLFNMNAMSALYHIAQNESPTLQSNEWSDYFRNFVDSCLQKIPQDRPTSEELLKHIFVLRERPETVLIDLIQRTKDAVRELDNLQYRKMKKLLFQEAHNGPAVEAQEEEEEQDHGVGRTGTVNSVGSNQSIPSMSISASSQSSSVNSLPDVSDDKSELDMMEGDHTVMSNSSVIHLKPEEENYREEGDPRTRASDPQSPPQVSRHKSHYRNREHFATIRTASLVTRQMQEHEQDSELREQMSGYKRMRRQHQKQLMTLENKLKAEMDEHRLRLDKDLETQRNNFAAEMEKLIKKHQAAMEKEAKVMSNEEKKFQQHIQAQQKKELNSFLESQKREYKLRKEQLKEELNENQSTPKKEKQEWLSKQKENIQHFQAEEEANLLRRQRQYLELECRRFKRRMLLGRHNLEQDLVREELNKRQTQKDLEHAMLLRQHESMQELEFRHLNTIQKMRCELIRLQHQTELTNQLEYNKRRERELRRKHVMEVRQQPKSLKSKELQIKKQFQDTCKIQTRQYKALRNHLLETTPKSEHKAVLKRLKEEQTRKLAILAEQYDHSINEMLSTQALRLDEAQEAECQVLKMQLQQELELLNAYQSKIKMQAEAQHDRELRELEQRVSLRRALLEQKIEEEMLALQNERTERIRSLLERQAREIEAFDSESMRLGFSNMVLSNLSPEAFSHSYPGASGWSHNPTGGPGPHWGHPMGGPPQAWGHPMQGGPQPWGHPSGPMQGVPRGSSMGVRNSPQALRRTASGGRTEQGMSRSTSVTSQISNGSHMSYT
Serine/threonine-protein kinase 32C (Homo sapiens), sequence (Q86UX6 whole entry): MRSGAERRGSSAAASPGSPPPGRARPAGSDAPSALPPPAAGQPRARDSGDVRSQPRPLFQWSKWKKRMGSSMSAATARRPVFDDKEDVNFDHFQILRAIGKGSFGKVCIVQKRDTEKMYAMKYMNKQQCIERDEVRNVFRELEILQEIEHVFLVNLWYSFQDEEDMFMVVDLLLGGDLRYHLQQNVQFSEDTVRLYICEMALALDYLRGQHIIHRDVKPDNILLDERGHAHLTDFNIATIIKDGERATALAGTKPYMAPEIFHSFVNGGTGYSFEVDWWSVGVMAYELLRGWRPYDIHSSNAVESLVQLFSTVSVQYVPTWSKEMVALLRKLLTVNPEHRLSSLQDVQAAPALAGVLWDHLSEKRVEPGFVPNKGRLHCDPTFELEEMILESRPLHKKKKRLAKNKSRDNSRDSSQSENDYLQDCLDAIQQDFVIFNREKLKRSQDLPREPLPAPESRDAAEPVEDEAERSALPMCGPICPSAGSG
Angiopoietin-1 receptor (Homo sapiens), sequence (Q02763 whole entry): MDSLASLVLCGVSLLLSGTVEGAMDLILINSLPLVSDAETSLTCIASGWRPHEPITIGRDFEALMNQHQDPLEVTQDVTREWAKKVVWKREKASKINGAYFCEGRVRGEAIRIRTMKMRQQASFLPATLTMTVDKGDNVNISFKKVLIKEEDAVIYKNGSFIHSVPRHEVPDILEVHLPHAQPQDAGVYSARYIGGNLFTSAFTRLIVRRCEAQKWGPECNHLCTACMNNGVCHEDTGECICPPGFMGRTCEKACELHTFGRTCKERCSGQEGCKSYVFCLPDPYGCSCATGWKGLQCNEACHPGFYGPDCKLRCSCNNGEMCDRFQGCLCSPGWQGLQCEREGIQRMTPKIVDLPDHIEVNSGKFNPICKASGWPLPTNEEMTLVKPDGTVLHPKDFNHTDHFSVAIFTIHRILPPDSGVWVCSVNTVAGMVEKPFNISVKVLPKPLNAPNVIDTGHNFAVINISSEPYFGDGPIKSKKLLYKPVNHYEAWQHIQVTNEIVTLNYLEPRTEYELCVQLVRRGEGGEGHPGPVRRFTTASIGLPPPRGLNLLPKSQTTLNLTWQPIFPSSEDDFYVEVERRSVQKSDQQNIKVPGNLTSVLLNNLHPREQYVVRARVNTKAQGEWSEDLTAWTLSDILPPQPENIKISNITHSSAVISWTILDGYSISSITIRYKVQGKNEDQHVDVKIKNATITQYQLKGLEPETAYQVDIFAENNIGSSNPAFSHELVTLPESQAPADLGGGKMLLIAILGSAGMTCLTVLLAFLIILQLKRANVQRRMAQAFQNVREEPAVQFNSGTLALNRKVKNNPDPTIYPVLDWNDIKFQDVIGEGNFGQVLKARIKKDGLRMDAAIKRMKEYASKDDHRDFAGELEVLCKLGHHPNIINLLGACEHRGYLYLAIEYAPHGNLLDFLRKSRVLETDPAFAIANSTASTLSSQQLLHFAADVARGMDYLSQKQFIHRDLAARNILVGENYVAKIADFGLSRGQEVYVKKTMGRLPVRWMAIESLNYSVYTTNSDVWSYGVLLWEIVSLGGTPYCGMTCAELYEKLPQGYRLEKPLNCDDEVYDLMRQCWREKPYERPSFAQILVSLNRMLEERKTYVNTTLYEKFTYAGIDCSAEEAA
Inhibitor of nuclear factor kappa-B kinase subunit alpha (Homo sapiens), sequence (O15111 whole entry): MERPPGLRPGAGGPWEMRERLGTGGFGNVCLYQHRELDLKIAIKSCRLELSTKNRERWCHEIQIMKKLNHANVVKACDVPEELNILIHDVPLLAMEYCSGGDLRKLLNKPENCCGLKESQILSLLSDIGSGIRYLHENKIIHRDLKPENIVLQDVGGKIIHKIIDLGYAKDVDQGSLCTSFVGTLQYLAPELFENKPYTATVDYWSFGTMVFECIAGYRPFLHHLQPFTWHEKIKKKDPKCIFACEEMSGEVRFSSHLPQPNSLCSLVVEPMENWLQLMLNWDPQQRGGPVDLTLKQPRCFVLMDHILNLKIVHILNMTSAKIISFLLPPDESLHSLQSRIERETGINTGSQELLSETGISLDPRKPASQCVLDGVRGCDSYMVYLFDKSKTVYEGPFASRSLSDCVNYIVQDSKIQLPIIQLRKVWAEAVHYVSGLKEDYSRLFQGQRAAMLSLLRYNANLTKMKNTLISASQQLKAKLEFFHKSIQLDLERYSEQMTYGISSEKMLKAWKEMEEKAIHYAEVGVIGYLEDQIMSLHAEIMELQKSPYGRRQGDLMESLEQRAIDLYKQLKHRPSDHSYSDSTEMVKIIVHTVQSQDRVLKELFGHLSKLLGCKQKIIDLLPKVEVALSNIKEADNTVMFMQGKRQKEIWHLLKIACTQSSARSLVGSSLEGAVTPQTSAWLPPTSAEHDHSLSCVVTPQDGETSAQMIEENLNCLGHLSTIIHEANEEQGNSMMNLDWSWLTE
Protein kinase C delta type (Homo sapiens), sequence (Q05655 whole entry, looked up): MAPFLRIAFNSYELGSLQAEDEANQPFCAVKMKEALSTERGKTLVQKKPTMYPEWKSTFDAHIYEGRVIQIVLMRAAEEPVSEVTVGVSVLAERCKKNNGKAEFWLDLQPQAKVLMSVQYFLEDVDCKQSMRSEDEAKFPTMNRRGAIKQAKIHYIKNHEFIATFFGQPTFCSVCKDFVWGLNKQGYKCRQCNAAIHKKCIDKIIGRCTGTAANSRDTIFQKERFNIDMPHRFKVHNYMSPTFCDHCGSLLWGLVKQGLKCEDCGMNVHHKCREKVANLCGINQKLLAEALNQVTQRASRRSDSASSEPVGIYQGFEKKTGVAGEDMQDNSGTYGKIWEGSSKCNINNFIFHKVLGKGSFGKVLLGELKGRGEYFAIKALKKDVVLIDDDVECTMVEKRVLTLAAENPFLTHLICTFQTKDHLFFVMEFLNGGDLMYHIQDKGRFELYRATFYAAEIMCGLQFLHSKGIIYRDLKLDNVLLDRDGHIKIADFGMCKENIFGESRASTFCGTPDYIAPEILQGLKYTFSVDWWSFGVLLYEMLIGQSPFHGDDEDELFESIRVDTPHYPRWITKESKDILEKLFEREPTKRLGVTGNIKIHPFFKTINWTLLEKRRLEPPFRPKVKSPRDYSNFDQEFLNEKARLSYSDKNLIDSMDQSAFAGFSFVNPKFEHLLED
Rhodopsin kinase GRK1 (Homo sapiens), sequence (Q15835 whole entry, the tested form may be a part): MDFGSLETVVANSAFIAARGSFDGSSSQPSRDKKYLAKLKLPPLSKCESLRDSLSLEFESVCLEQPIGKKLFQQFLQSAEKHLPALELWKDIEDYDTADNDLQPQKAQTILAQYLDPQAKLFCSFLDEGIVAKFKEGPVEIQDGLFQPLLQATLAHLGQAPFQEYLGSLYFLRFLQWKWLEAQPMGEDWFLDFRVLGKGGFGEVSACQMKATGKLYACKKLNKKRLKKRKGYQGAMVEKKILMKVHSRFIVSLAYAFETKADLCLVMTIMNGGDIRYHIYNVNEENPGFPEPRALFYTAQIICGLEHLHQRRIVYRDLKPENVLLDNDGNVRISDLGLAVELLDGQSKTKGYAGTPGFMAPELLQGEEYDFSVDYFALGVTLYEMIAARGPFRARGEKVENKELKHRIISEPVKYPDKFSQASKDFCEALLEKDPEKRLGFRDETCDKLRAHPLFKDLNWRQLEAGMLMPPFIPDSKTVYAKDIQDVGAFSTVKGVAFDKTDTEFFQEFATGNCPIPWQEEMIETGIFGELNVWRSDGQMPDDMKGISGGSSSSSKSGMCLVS
Calcium/calmodulin-dependent protein kinase type 1G (Homo sapiens), sequence (Q96NX5 whole entry): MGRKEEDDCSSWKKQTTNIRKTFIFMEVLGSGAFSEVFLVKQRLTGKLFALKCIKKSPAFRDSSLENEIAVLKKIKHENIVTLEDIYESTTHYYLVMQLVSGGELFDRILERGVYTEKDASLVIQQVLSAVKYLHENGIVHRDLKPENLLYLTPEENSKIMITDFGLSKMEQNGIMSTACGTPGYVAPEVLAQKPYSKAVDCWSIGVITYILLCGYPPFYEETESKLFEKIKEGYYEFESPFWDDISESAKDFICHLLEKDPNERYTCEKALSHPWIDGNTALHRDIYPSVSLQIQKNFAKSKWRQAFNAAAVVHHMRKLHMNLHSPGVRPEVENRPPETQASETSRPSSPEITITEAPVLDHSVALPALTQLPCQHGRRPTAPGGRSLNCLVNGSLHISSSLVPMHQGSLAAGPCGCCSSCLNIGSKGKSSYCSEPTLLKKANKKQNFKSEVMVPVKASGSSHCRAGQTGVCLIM

For the compound `Cc1ccc(NC(=O)C2(C(=O)Nc3ccc(Nc4ncc(F)c(-c5cc(F)c6nc(C)n(C(C)C)c6c5)n4)cc3)CC2)cc1`, the inhibition was determined as 5% in data set [1]; 23% in data set [2]; 0% in [3]; 48% in [4]; 53% in data set [6]; 2% in [8]. For the same compound, the inhibition in data set [9] turned out to be 5%; in data set [11] it was 14%; in data set [13], 12%; in [14], 29%; in data set [16], 8%; in the data set on Saccharomyces cerevisiae, 48%. In addition, the inhibition in data set [17] is 47%; in data set [18], 21%; in [19], 42%. The Activity result with MDA-MB-231 [5] is “Dose-dependent effect”. The compound also gave a bioavailability in data set [7] of 60%. Further, in data set [10], the IC50 was found to be 247 nM. In data set [12], this compound registered an MRT last of 4 h. This compound also came in with a Vd in data set [15] of 6 L/kg.
Consider `COc1cc2nccc(Oc3ccc(NC(=O)C4(C(=O)Nc5ccc(F)cc5)CC4)cc3)c2cc1OC` [CABOZANTINIB], for which the inhibition result in the data set with Mus musculus is “Active”. Further, the result in the data set with MDA-MB-231 [20] was Active.

Usually inhibition stands for the drop in the measured response relative to a control, in per cent. Usually bioavailability stands for the share of a dose that reaches the circulation, judged against a reference dose that is usually intravenous. A high value points to good availability. In general, IC50 refers to the concentration needed to halve the response being measured. What is called MRT last is the average time that molecules of a dose stay in the body.
